# Assay outcomes from PubChem BioAssay.
# M5 ag: human M5 muscarinic receptor agonists, primary screen, CHO-K1 cells, Fluo-8 calcium fluorescence; activation, % at 3 µM; 360,000 tested, 0.19% active; AID 624037, 2012; CHO-K1 hM5 cells; 0% DMSO wells, 100% maximal acetylcholine response;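 active means activation above the run's mean over test compounds plus 3 SD, cut at about 23% in these data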;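 further: signal is peak over basal fluorescence ratio across the kinetic read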
# Target sequence (P08912 whole entry, looked up): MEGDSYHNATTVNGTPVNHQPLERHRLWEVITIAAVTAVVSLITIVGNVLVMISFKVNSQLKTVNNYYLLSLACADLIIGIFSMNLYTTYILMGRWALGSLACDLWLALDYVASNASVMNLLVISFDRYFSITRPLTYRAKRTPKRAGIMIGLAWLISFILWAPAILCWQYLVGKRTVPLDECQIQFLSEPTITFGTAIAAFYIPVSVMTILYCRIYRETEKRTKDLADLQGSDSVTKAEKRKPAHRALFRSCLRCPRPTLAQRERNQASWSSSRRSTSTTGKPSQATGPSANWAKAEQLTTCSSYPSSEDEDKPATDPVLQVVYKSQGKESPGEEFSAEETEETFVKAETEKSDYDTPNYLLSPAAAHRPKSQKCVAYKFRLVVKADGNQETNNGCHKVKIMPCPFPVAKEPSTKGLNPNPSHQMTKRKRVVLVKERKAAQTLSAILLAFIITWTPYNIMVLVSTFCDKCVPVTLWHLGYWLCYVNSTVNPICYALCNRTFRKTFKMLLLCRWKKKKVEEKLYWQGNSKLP
# M5 PAM: human M5 muscarinic receptor positive allosteric modulators, primary screen, CHO-K1 cells, Fluo-8 calcium fluorescence | CHO-K1 hM5, ACh EC20 PAM; 0% = ACh EC20, 100% = ACh EC100 | activation, % at 3 µM | 360,000 tested, 0.3% active | AID 624038, 2012;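 active means activation above the run cutoff, the mean activation of all test compounds plus 3 SD, cut at about 18% in these data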
#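 Assay system – human M5 receptor in CHO-K1 cells · Read-out – % activation, ACh-normalized · Technique – Fluo-8 calcium fluorescence · Dosing – single-point, 3 µM nominal · Incubation – Fluo-8 loading 80 min at 37 °C plus 30 min room temperature · Repeats – singlicate, one well per test compound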
# CHRM4 antagonist: human M4 muscarinic receptor antagonists, primary screen, CHO cells, Fluo-8 calcium fluorescence | Muscarinic acetylcholine receptor M4 (Homo sapiens), P08173 | CHO-hM4 cells, ACh EC80 | inhibition, % at 3 µM | 360,000 tested, 0.73% active | AID 624125, 2012;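 active means inhibition above its plate's cutoff, the mean inhibition of sample wells plus 3 SD, cut at about 27% in these data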;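 further: 0% = acetylcholine EC80 with DMSO and 100% = DMSO without agonist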
# CHRM4 agonist: human M4 muscarinic receptor agonists, primary screen, CHO-K1 cells, Fluo-8 calcium fluorescence | activation, % at 3 µM | AID 624127, 2012 | CHO-K1 hM4/Gqi5; vehicle 0%, full acetylcholine response 100% | 360,000 tested, 0.14% active;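 active means activation above the run mean over all test wells plus 3 SD, cut at about 32% in these data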;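 further: peak over basal fluorescence ratio per well then scaled between controls; 0% = DMSO wells and 100% = acetylcholine at EC100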
# M4 PAM: human M4 muscarinic receptor positive allosteric modulators, primary screen, CHO-K1 cells, Fluo-8 calcium fluorescence; Muscarinic acetylcholine receptor M4 (Homo sapiens), P08173; CHO-K1 hM4/Gqi5, ACh EC20; 0% = ACh EC20, 100% = maximal ACh; activation, % at 3 µM; 360,000 tested, 0.4% active;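 active means activation above its plate's cutoff, the mean activation of sample wells plus 3 SD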
# M5 antag: human M5 muscarinic receptor antagonists, primary screen, CHO cells, Fluo-8 calcium fluorescence; CHO-hM5 cells, ACh EC80; inhibition, % at 3 µM; 360,000 tested, 0.59% active;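 active means inhibition above a per-plate cutoff, the mean of that plate's test compounds plus 3 SD, cut at about 27% in these data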;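 further: 0% = acetylcholine EC80 with DMSO and 100% = DMSO without agonist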
# The depositor's hits bear a star; ! = not active in a repeat. Compounds with a hit are over-represented: about 1.9% of the library has one in this group of screens.
SMILES,M5 ag,M5 PAM,CHRM4 antagonist,CHRM4 agonist,M4 PAM,M5 antag
CN(C(=O)CCS(=O)(=O)c1ccc2c(c1)oc(=O)n2C)C1CCCCC1,-4.1,-3.1,14.0,2.2,-11.8,9.1
Cc1cccn2cc(CNS(=O)(=O)c3ccc4ccccc4c3)nc12,0.8,-12.2,1.1,9.3,2.9,12.8
CCOC(=O)C1CCCN(C/C(O)=C(\C#N)c2nc(-c3ccccc3)cs2)C1 (stereo not drawn),23.3*,-6.5,-3.7,4.6,3.3,-3.5
COc1ccc2nc(C)cc(NCc3ccc(F)cc3)c2c1,14.2,-5.8,27.2*,32.3*,-6.7,32.1*
O=C(O)/C=C/C(=O)NCc1ccccc1,-0.7,0.2,6.4,0.1,6.1,-2.1
CC(=O)N1CCN=C1SCc1c(F)cccc1Cl,3.5,1.5,-13.1,1.9,20.2*,0.5
CCN(CC)C(=O)C1=C(C)N(Cc2ccccc2)C(=O)C(CC(=O)NCCc2ccccn2)C1 (stereo not drawn),-0.3,0.2,-7.2,0.8,1.6,5.8
Cc1ccc(S(=O)(=O)NCCCN2CCCC2)cc1,-2.8,14.8,17.3,5.7,21.1*,22.6
COC(=O)[C@H](CC(C)C)NC(=O)N1CCC(C)CC1,-4.6,1.3,-5.7,1.3,-3.7,6.1
CC(C)(C)n1nc2c(c1NC(=O)c1ccc(S(=O)(=O)N3CCCCC3)cc1)CS(=O)C2 (stereo not drawn),-3.6,31.5*,-5.9,0.4,0.9,6.5
COc1ccc(C(=O)NC(C)CCCC(C)(C)O)cc1OC1CCN(C(C)=O)CC1 (stereo not drawn),4.7,0.3,-6.2,0.9,2.4,0.1
CCCc1nc2ccc([N+](=O)[O-])cc2[nH]1,-2.2,-3.4,-2.6,1.0,2.1,4.5
O=C(O)c1cccc(-n2c(-c3cnccn3)n[nH]c2=S)c1,2.9,18.3*,-6.0,1.0,3.7,-6.6
O=C(N/C(=C/c1cccc([N+](=O)[O-])c1)C(=O)N1CCCCC1)c1ccco1,-2.9,-9.8,-5.8,1.7,-3.7,32.1*
Cn1nc(C(=O)NCCN2CCOCC2)c2ccccc2c1=O,-1.6,-2.7,9.1,1.3,-4.5,-3.1
Cn1nc(C(F)(F)F)c(/C=N/OC(=O)c2ccccc2)c1SCc1ccccc1Cl,-5.3,-11.3,30.0*,-0.9,-24.3,3.8
CC1(C(=O)NS(=O)(=O)c2ccc(C#N)cc2)CCN1C(=O)C1(c2ccc(Cl)cc2)CC1 (stereo not drawn),0.5,2.4,-8.6,0.8,4.6,-7.8
Cc1cccc2c1NC(=O)/C2=C\C(=O)c1cccs1,13.1,4.8,-5.4,2.0,-8.6,8.4
Oc1cnn(-c2ccccc2)c1,-2.9,3.4,11.7,1.5,30.9*,13.1
COc1cccc(C(=O)N2CCN(C(=O)C3COc4ccccc4O3)CC2)c1 (stereo not drawn),0.0,3.2,-5.0,1.9,10.6,1.4
COc1ccc(C(=O)Oc2ccc3ccc(=O)oc3c2)cc1,-2.4,-4.3,-16.2,7.6,3.0,2.3
N#CC(C#N)=C1C=CC=CN1/C(=C\c1ccco1)C(=O)c1ccc(-c2ccccc2)cc1,-4.1,-3.4,27.0*,3.5,-8.8,8.7
Cc1occc1C(=O)N/N=C/c1ccc(N(C)C)cc1,4.2,20.1*,-4.5,0.6,-1.4,-14.9
CN(Cc1ccc(OC(F)F)cc1)C(=O)c1ccc2c(=O)n3c(nc2c1)CCC3,0.1,-8.9,2.1,2.1,-2.9,10.3
O=C(Nc1cccc(C(F)(F)F)c1)N1CCC(c2nc(-c3ccc(F)cc3)no2)CC1,-1.6,-22.6,51.1*,16.3,-17.9,38.8*
